The values below come from PubChem BioAssay.

The nature of experiment [1]: inhibitors of TNFa-induced NFkB p65 translocation, primary screen, imaging, HUVEC, MLSMR starter and 10KST1 sets (AID 438;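 active = inhibition above 20% together with a positive visual image hit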;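 note: compound added about 3h40 before a 20 min TNFalpha stimulation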;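 for inhibition: signal is the nuclear over cytoplasmic p65 intensity ratio per well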). As to conditions: HUVEC TNFa-induced p65 nuclear translocation; cell count: measured here: nuclei count (cytotoxicity indicator), at 2.08 µM; inhibition: at 2 µM, stronger effect = higher value, 0% TNFa-plus-vehicle, 100% no-TNFa wells.
A short description of experiment [2]: reduction of polyQ htt aggregates in cells – imaging, exon1htt(103Q)mCFP cells, high-content imaging, primary screen (AID 483).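 For nuclei count: percent of the per-plate median nuclei count of sample wells.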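 Note: compound exposure lasted 3 days before fixation.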 The following applies: exon1htt(103Q)mCFP cell line, aggregate imaging, at 2 µM; inhibition of aggregation: stronger effect = higher value; nuclei count: measured here: cell count, toxicity.
Experiment [3] in a line: endothelial E-selectin expression blockers – imaging, HUVEC, immunofluorescence, MLSMR starter and 10KST1 sets, primary screen (AID 487;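 active = visually confirmed hit in the image check and inhibition above 20%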;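 for inhibition: signal is fraction of cell area covered by stained E-selectin grains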;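 for nuclei count: 100% = median nuclei count of all wells on the same plate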). The following applies: HUVEC TNFalpha-induced E-selectin immunofluorescence imaging, at 2 µM; inhibition: stronger effect = higher value; nuclei count: measured here: cell number, toxicity.
Experiment [4] concerns the target Voltage-gated potassium channel subunit beta-2 (Rattus norvegicus) (UniProt P62483). As to the kind of experiment: inhibitors of rat Kvbeta2 reductase activity – biochemical, NADPH fluorescence, primary screen (AID 622;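 active = fluorescence slope higher than the sample average by over 3 SD, cut at about -0.22 in these data, passing the limit was not always enough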;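 note: slope of raw intensity against log time taken from 70 to 1610 s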). The following applies: recombinant KvBeta, 4-cyanobenzaldehyde reduction, at 10 µM, stronger effect = higher value.
For experiment [5] the target is unchanged. As to the kind of experiment: enhancers of rat Kvbeta2 NADPH turnover – biochemical, NADPH fluorescence, primary screen (AID 623;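 active = NADPH fluorescence slope more negative than the mean of all samples by about 3 SD, 99.7% confidence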;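 note: fluorescence intensity change per second fitted from 20 to 320 s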). As to conditions: Recombinant KvBeta, NADPH fluorescence decrease slope, 10 min; at 10 µM; stronger effect = lower value.
Experiment [6] concerns the target Muscarinic acetylcholine receptor M4 (Homo sapiens) (UniProt P08173). As to the kind of experiment: M4-linked GIRK flux change, two-sided – cell-based, HEK293 M4/GIRK, thallium flux, BTC-AM, M4 allosteric agonist project, primary screen (AID 625;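 active = fluorescence slope after compound addition differing from the mean of all tested samples at 99.7% confidence, mostly higher but some lower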;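 note: thallium influx through GIRK channels coupled to M4 in HEK293 cells with BTC-AM dye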). The following applies: at 10 µM, actives lie on both sides. A digest of the protocol: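 System: HEK293 cells with M4 receptor and GIRK channels | Incubation: Cells overnight at 37 °C, BTC-AM loading 1 h, reads 2 min total | Technique: Kinetic BTC-AM fluorescence sampled at 1 Hz, 10 s pre-addition baseline | Measure: Post-addition slope, 15–24 s, of baseline-normalized fluorescence | Control set: Carbachol positive, DMSO negative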

Experiment [7] is described as follows: blockers of RIG-like receptor reporter activation – cell-based, Sendai virus stimulus, luciferase, 10K MLSCN set, TLR/RLR signaling modifier project, primary screen (AID 602276;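 active = inhibition at or above 50% at 10 µM; inactive = inhibition below 50%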;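 note: firefly luciferase from ISG56 promoter only with Renilla not read in this screen; 0% = Sendai virus plus DMSO and 100% = medium plus DMSO without virus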). The following applies: HEK293 RL24 IRF3 luciferase reporter, at 10 µM, stronger effect = higher value. A general note: A reporter such as luciferase makes a cellular process visible.
The nature of experiment [8]: TLR3 IRF3 reporter activation blockers – cell-based, poly I:C stimulus, luciferase, 10K MLSCN set, primary screen (AID 602277;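 active = inhibition of the reporter signal at or above 50%; inactive = inhibition below 50%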). As to conditions: HEK293-TLR3 RL24 IRF3 luciferase reporter, at 10 µM, stronger effect = higher value.

Molecules are shown by their SMILES. Calls of active or inactive are those of the source.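 Rule for the calls, unless noted: active = visual image review flags a hit and inhibition of aggregation exceeds 20%; inconclusive = visual hit but inhibition at or below 20%; inactive = no hit on visual image review.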

Sequence of Voltage-gated potassium channel subunit beta-2 (Rattus norvegicus) (P62483 whole entry, looked up): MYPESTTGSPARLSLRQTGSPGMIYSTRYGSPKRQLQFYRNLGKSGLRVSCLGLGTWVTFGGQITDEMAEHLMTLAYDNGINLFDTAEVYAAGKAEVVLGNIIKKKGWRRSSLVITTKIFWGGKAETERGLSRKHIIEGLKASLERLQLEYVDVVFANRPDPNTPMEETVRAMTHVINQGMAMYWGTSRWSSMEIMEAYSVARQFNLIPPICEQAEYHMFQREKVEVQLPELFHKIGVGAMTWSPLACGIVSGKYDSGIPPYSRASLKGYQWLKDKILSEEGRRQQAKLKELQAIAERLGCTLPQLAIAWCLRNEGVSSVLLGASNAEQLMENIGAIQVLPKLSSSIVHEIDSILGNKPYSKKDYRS
Sequence of Muscarinic acetylcholine receptor M4 (Homo sapiens) (P08173 whole entry, looked up): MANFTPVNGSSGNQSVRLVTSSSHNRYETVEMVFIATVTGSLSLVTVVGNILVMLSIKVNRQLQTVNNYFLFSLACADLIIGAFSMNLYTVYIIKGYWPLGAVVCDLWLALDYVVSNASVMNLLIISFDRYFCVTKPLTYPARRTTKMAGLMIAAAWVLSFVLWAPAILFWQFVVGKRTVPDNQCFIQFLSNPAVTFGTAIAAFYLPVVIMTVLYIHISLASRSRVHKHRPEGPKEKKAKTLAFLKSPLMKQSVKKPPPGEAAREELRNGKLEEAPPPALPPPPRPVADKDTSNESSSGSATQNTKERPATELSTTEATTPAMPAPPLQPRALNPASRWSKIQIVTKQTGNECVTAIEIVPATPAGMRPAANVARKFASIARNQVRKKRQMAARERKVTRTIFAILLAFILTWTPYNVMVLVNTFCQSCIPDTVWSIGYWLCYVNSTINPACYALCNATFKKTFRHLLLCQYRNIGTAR

The term inhibition denotes the drop in the measured response relative to a control, in per cent. In the case of `Cc1ccc2cc(C#N)c(N3CCCC3)nc2c1C`, the cell count in experiment [1] stood at 360. The inhibition in experiment [1] was 4.8% (inactive); in experiment [3], -49.6% (inactive); in experiment [7], 13.3% (inactive); in experiment [8], -29.1% (inactive). Besides, the inhibition of aggregation in experiment [2] was 10% (inactive). Moreover, the nuclei count in experiment [2] came to 111%; in experiment [3], 110%. The values for the fluorescence slope in experiment [4] and in experiment [6] were -0.195 (inactive) and 0.00646 (inactive), respectively. Also, in experiment [5], the NADPH fluorescence slope was -2.2e-05 (inactive).
For the compound `COc1ccc(C(=O)Nc2ccc(S(=O)(=O)Nc3nccnc3OC)cc2)cc1OC`, in experiment [1], the cell count amounted to 459. The inhibition in experiment [1] was 8.1% (inactive); in experiment [3], -126% (inactive); in experiment [7], 21.5% (inactive); in experiment [8] it was 34.3% (inactive). The inhibition of aggregation in experiment [2] is 4.1% (inactive). Moreover, the values for the nuclei count in experiment [2] and in experiment [3] were 101% and 123%, respectively. Also, the values for the fluorescence slope in experiment [4] and in experiment [6] were -0.601 (inactive) and 0.0057 (inactive), respectively. Also, the NADPH fluorescence slope in experiment [5] is 6.9e-06 (inactive).
`COc1ccccc1OCc1ccc(C(=O)NC(C)(C)C)o1`: the cell count in experiment [1] amounted to 735. Moreover, the inhibition in experiment [1] is -5.5% (inactive); in experiment [3], -20.5% (inactive); in experiment [7], -16.1% (inactive); in experiment [8], -22.5% (inactive). Further, in experiment [2], the inhibition of aggregation was 0.6% (inactive). Moreover, the results for the nuclei count in experiment [2] and in experiment [3] were 62.4% and 112%, respectively. The fluorescence slope in experiment [4] is -0.601 (inactive); in experiment [6], 0.00541 (inactive). Also, the NADPH fluorescence slope in experiment [5] is 5.2e-05 (inactive).
Regarding `N#CC1=C(N)SC(N)=C(C#N)C1CCc1ccccc1`, the cell count in experiment [1] turned out to be 300. For the same compound, the inhibition in experiment [1] is -3.2% (inactive); in experiment [3], -171% (inactive); in experiment [7], 18% (inactive); in experiment [8], 26.3% (inactive). In addition, in experiment [2], the inhibition of aggregation was -16.8% (inactive). Also, the nuclei count was found to be 83% in experiment [2] and 104% in experiment [3]. Moreover, the fluorescence slope was -0.543 (inactive) in experiment [4] and 0.00612 (inactive) in experiment [6]. The NADPH fluorescence slope in experiment [5] was -2e-06 (inactive).
For `CC(C)N(C(=O)COC(=O)c1ccc(O)cc1)C(C)C`, the cell count in experiment [1] stood at 467. The inhibition in experiment [1] was 1% (inactive); in experiment [3], -8.7% (inactive); in experiment [7], 17.3% (inactive); in experiment [8], 14.3% (inactive). In addition, the inhibition of aggregation in experiment [2] is 12.6% (inactive). In addition, the nuclei count stood at 112% in experiment [2] and 121% in experiment [3]. Besides, the fluorescence slope in experiment [4] is -0.553 (inactive); in experiment [6], 0.00574 (inactive). In addition, in experiment [5], the NADPH fluorescence slope is -3.1e-05 (inactive).
Take `Cc1cc(Cl)ccc1OCCCC(=O)N1CCOCC1`: the cell count in experiment [1] stood at 571. Moreover, the inhibition in experiment [1] was -1.5% (inactive); in experiment [3], -29.2% (inactive); in experiment [7], -29.3% (inactive); in experiment [8], -72.8% (inactive). Besides, the inhibition of aggregation in experiment [2] was -0.1% (inactive). For the same compound, the nuclei count in experiment [2] amounted to 94.9%; in experiment [3], 112%. Moreover, the figures for the fluorescence slope in experiment [4] and in experiment [6] were -0.503 (inactive) and 0.00464 (inactive), respectively. Besides, in experiment [5], the NADPH fluorescence slope is -0.000205 (inactive).
Regarding `O=C(N1CCOCC1)N1CCC(NC(=O)C23CC4CC(CC(C4)C2)C3)CC1`, the cell count in experiment [1] was found to be 363. For the same compound, the inhibition is 9.1% (inactive) in experiment [1], -15.5% (inactive) in experiment [3], 15.6% (inactive) in experiment [7] and 21.8% (inactive) in experiment [8]. For the same compound, the inhibition of aggregation in experiment [2] is -0.3% (inactive). Further, the nuclei count in experiment [2] was 99%; in experiment [3] it was 81.8%. Besides, the values for the fluorescence slope in experiment [4] and in experiment [6] were -0.55 (inactive) and 0.00404 (inactive), respectively. Besides, the NADPH fluorescence slope in experiment [5] was -4e-05 (inactive).
For the compound `Cc1ccc(C)c(-c2nc3ccc(N)cc3[nH]2)c1`, the cell count in experiment [1] stood at 340. In addition, the inhibition was 3.9% (inactive) in experiment [1], -114% (inactive) in experiment [3], 15.4% (inactive) in experiment [7] and -9.14% (inactive) in experiment [8]. The inhibition of aggregation in experiment [2] is 30.3% (inactive). The nuclei count stood at 77.7% in experiment [2] and 100% in experiment [3]. The fluorescence slope in experiment [4] was -0.0465 (active); in experiment [6], 0.00338 (inactive). For the same compound, in experiment [5], the NADPH fluorescence slope was -3.5e-05 (inactive).
For `O=C(CSc1nnc(-c2ccccc2Cl)n1Cc1ccco1)Nc1ccc2c(c1)OCCO2`, the cell count in experiment [1] stood at 309. The inhibition was 0.8% (inactive) in experiment [1], -75.1% (inactive) in experiment [3], 8.89% (inactive) in experiment [7] and 18.1% (inactive) in experiment [8]. For the same compound, the inhibition of aggregation in experiment [2] was 3.4% (inactive). The figures for the nuclei count in experiment [2] and in experiment [3] were 88.5% and 107%, respectively. Besides, the fluorescence slope in experiment [4] is -0.391 (inactive); in experiment [6] it was 0.00631 (inactive). Also, the NADPH fluorescence slope in experiment [5] is -9.8e-05 (inactive).
With `O=C(c1cccs1)N1CCc2ccccc21`, the cell count in experiment [1] is 335. Further, the inhibition in experiment [1] was -3.8% (inactive); in experiment [3] it was -59.6% (inactive); in experiment [7] it was -42% (inactive); in experiment [8], -100% (inactive). Besides, in experiment [2], the inhibition of aggregation is 5% (inactive). The nuclei count in experiment [2] turned out to be 104%; in experiment [3] it was 111%. The fluorescence slope in experiment [4] is -0.511 (inactive); in experiment [6], 0.00554 (inactive). Moreover, the NADPH fluorescence slope in experiment [5] is -5e-05 (inactive).
For `CC(=O)N1C(=O)C2(Nc3ccccc3N2)c2ccccc21`, the cell count in experiment [1] worked out at 406. Also, the inhibition in experiment [1] is -4.3% (inactive); in experiment [3], 20.6% (inactive); in experiment [7], -8.46% (inactive); in experiment [8] it was 9.54% (inactive). In experiment [2], the inhibition of aggregation is 6.4% (inactive). For the same compound, the nuclei count in experiment [2] and in experiment [3] was 108% in each case. Further, the results for the fluorescence slope in experiment [4] and in experiment [6] were -0.283 (inactive) and 0.00603 (inactive), respectively. The NADPH fluorescence slope in experiment [5] is -1.3e-05 (inactive).
As for `CCOC(=O)c1[nH]c(C)c(C(=O)N2CCN(c3ccc(F)cc3)CC2)c1C`, the cell count in experiment [1] was determined as 755. For the same compound, the inhibition was -2.2% (inactive) in experiment [1], -175% (inactive) in experiment [3], 1.11% (inactive) in experiment [7] and 8.18% (inactive) in experiment [8]. Moreover, in experiment [2], the inhibition of aggregation was -27% (inactive). Moreover, the nuclei count is 118% in experiment [2] and 119% in experiment [3]. Further, the fluorescence slope was -0.451 (inactive) in experiment [4] and 0.00564 (inactive) in experiment [6]. In experiment [5], the NADPH fluorescence slope was 1.1e-05 (inactive).
Regarding `Cn1c(SCc2ccc3c(c2)OCO3)nnc1-c1ccccc1`, the cell count in experiment [1] came out at 344. Moreover, the inhibition in experiment [1] is 9.8% (inactive); in experiment [3], -72.5% (inactive); in experiment [7], -9.99% (inactive); in experiment [8], -38.3% (inactive). Besides, the inhibition of aggregation in experiment [2] is 15.3% (inactive). Further, the nuclei count in experiment [2] turned out to be 93.9%; in experiment [3] it was 126%. The figures for the fluorescence slope in experiment [4] and in experiment [6] were -0.526 (inactive) and 0.00602 (inactive), respectively. In addition, in experiment [5], the NADPH fluorescence slope is 4.8e-05 (inactive).
As to `COc1cc(-c2nc(S(=O)(=O)c3ccccc3)c(N3CCOCC3)o2)cc(OC)c1OC`, the cell count in experiment [1] came out at 439. The inhibition in experiment [1] is 6% (inactive); in experiment [3], -286% (inactive); in experiment [7], 14.4% (inactive); in experiment [8], 15.3% (inactive). Moreover, in experiment [2], the inhibition of aggregation is -5.3% (inactive). For the same compound, the nuclei count in experiment [2] is 108%; in experiment [3] it was 126%. The fluorescence slope is -0.471 (inactive) in experiment [4] and 0.0029 (inactive) in experiment [6]. Further, the NADPH fluorescence slope in experiment [5] was -0.000303 (inactive).
